Tests used:
[1] = biological target: Induced myeloid leukemia cell differentiation protein Mcl-1 (Homo sapiens, UniProt Q07820); test: Displacement of FAM-Bid peptide from recombinant N-terminal His6x-tagged human Mcl-1 expressed in Escherichia coli BL21 (DE3) incubated for 30 mins by fluorescence polarization assay
A549 = test: Potentiation of taxol-induced cytotoxicity against human A549 cells assessed as fold reduction in taxol IC50 for inhibition of cell viability measured after 48 hrs by SRB assay; assay type: functional
Summary of the method: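 A549 cells in RPMI1640 with 10% FBS at 37°C, 5% CO2. Seeded at 6.5 × 10^3 cells/well and allowed to adhere 24 h. Then exposed 48 h to taxol alone or combined with the Mcl-1 inhibitor (0.0001–100 μM). TCA fixation at 4°C, SRB staining, and Tris-solubilized dye read at 570 nm. Growth inhibition taken relative to control. IC50 reported as mean of triplicates.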

Chain of Induced myeloid leukemia cell differentiation protein Mcl-1 (Q07820 whole entry): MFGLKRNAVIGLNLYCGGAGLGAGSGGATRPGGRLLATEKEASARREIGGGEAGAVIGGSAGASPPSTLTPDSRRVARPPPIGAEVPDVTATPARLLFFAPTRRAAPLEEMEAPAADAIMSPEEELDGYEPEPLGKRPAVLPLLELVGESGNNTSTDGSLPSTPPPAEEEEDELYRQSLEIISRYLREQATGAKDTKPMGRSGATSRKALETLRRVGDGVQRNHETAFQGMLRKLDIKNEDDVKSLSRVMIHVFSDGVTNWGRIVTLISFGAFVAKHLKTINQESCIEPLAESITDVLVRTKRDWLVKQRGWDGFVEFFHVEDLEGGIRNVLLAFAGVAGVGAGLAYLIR

SMILES | IC50 [1] [µM] | Ki [1] [µM] | fold change (FC) (A549)
COc1ccc2c(CO)cc(=O)oc2c1O | 32.9 | 7.15 | 
CN(C)Cc1c(O)c(O)cc2oc(=O)ccc12 | 19.9 | 4.79 | 
[N-]=[N+]=NCc1cc(=O)oc2cc(O)c(O)cc12 | 34.6 | 9.17 | 
Cc1cc(=O)oc2c([N+](=O)[O-])c(O)ccc12 | 26.3 | 10.8 | 
COc1cc2cc([N+](=O)[O-])c(=O)oc2c([N+](=O)[O-])c1OC | 12.2 | 2.19 | 
O=c1ccc2ccc(O)cc2o1 [UMBELLIFERONE] | 21 | 3.81 | 
O=c1ccc2ccccc2o1 [COUMARIN] | 24.4 | 4.06 | 
Cc1cc(=O)oc2c(CN3CCC(O)CC3)c(O)c(O)cc12 | 59.2 | 21.3 | 
O=c1cc(CCl)c2ccc(O)c(O)c2o1 | 18.6 | 3.19 | 
CCc1cc2c(C)cc(=O)oc2cc1O | 30.9 | 5.47 | 
COc1cc2ccc(=O)oc2cc1O [SCOPOLETIN] | 22.6 | 13.4 | 
CN(C)Cc1c(O)c(O)cc2ccc(=O)oc12 | 53.6 | 11.5 | 
Cc1cc(=O)oc2cc(O)c(Cl)cc12 | 28.6 | 5.26 | 
Cc1cc(=O)oc2cc(O)ccc12 [HYMECROMONE] | 104 | 22.1 | 
COc1ccc2ccc(=O)oc2c1O | 16.9 | 7.02 | 
COc1ccc2c(CCl)cc(=O)oc2c1O | 30.6 | 6.59 | 
COc1cc2ccc(=O)oc2c(O)c1O [FRAXETIN] | 32.1 | 5.51 | 
O=c1ccc2cc(O)c(O)c(CN3CCC(O)CC3)c2o1 | 21.8 | 4.81 | 
COc1cc2oc(=O)ccc2cc1O [ISOSCOPOLETIN] | 51.5 | 15.9 | 
O=c1ccc2cc(O)ccc2o1 [6-HYDROXYCOUMARIN] | 83.7 | 23.9 | 
COc1cc2ccc(=O)oc2cc1OC [SCOPARONE] | 25.1 | 9.54 | 
COc1ccc2c(C)cc(=O)oc2c1O | 16.9 | 2.39 | 
O=c1cc(CO)c2ccc(O)c(O)c2o1 | 32.2 | 5.67 | 
O=C(O)Cc1cc(=O)oc2cc(O)c(O)cc12 | 33.7 | 9.36 | 

Further molecules by falling IC50 [1], results first:

IC50 [1] [µM] | Ki [1] [µM] | SMILES | fold change (FC) (A549)
14.7 | 2.77 | O=c1ccc2c(CN3CCC(O)CC3)c(O)c(O)cc2o1 | 
11.8 | 1.75 | O=c1ccc2ccc(O)c(O)c2o1 [DAPHNETIN] | 
11.3 | 2.54 | Cc1cc(=O)oc2c(CN3CCCC3)c(O)c(O)cc12 | 
11.2 | 2.11 | Cc1cc(=O)oc2c(O)c(O)ccc12 [4-METHYLDAPHNETIN] | 
8.77 | 1.49 | O=c1ccc2cc(O)c(O)cc2o1 [ESCULETIN] | 
7.39 | 1.46 | Cc1cc(=O)oc2c(CN(C)C)c(O)c(O)cc12 | 
6.28 | 1.19 | Cc1cc(=O)oc2cc(O)c(O)cc12 [4-METHYLESCULETIN] | 
5.82 | 1.04 | O=c1cc(CCl)c2cc(O)c(O)cc2o1 | 
4.01 | 0.76 | O=c1cc(CO)c2cc(O)c(O)cc2o1 | 
3.27 | 0.65 | O=c1cc(-c2ccccc2)c2cc(O)c(O)cc2o1 | 
1.21 | 0.21 | O=c1cc(C(F)(F)F)c2cc(O)c(O)cc2o1 | >10
